Experiment [1] has as its target Transient receptor potential cation channel subfamily A member 1 (Rattus norvegicus) (UniProt Q6RI86). Kind of experiment: Agonist activity at rat recombinant TRPA1 receptor expressed in HEK293 cells assessed as stimulation of intracellular calcium level using Fluo4-AM dye based fluorimetric assay relative to allyl isothiocyanate. In kind it is functional, cell-based. (In general: Calcium assays in cells follow changes in intracellular calcium, usually with a dye or a luminescent sensor.)

In experiment [2] the target is T1, Transient receptor potential cation channel subfamily A member 1 (Rattus norvegicus, UniProt Q6RI86). The experiment is described as follows: Antagonist activity at rat recombinant TRPA1 receptor expressed in HEK293 cells assessed as inhibition of 100 uM allyl isothiocyanate-induced stimulation of intracellular calcium level using Fluo4-AM dye based fluorimetric assay. In kind it is functional, cell-based. The method in brief: (§1)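 Fluo-4 AM loaded stable HEK293 cells in Tyrode's buffer, read at 25 °C (ex 488/em 516 nm). Test compound added to the cuvette 5 min before the agonist: capsaicin 0.1 μM (TRPV1), AITC 100 μM (TRPA1), LPC 3 μM (TRPV2). Agonist alone taken as 100%. IC50 for half-maximal inhibition from curve fit. At least triplicate.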
T1 sequence (Q6RI86 whole entry): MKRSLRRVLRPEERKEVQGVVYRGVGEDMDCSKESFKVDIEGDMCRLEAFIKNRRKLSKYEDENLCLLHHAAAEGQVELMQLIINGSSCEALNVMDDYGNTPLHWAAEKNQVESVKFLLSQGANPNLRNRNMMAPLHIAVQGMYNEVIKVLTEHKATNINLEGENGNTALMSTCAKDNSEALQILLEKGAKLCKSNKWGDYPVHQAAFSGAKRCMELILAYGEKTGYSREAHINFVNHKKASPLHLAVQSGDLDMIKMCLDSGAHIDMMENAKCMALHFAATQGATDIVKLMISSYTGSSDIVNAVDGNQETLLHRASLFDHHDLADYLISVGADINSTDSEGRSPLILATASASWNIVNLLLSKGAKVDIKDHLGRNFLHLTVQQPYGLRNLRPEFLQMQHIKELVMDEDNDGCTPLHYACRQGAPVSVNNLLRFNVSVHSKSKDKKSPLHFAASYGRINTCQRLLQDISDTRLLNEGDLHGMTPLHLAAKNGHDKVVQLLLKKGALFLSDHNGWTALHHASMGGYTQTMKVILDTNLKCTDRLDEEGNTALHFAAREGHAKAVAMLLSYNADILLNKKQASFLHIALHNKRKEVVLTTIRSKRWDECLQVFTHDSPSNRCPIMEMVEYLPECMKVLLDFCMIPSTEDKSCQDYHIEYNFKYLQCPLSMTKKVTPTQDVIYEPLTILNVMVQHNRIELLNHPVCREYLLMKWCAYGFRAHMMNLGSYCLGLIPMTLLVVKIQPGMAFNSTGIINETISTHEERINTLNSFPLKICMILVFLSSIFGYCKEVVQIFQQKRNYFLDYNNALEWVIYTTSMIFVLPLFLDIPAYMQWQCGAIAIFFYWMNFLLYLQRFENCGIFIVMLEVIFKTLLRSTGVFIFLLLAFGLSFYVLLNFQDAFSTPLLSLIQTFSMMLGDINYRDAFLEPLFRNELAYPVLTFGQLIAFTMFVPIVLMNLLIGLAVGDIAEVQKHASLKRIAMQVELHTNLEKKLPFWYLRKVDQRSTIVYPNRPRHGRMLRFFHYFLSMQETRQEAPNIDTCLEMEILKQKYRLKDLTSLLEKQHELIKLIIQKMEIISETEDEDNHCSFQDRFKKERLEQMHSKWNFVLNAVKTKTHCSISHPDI

The target in experiment [3] is T2, Transient receptor potential cation channel subfamily V member 2 (Rattus norvegicus) (UniProt Q9WUD2).
T2 sequence (whole entry): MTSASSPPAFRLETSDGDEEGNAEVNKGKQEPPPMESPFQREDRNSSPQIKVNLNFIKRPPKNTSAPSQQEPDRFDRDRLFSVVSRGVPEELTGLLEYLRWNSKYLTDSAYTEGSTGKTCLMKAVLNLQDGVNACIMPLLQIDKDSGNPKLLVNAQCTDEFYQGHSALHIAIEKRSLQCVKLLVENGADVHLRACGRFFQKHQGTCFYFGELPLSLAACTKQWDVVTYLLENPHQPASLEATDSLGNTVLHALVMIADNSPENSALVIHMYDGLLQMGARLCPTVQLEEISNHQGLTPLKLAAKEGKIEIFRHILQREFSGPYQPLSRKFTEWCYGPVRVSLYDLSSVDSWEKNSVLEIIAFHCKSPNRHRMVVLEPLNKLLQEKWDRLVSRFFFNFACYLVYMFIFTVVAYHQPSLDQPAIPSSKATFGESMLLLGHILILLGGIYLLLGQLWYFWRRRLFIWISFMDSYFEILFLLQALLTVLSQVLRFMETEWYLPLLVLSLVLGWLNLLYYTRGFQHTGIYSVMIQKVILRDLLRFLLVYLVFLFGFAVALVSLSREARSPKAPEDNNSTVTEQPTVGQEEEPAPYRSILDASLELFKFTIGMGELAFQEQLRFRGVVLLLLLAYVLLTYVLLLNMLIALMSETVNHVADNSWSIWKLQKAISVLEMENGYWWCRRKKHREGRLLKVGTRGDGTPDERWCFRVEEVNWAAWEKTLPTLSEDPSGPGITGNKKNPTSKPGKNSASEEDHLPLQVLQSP
Kind of experiment: Agonist activity at rat recombinant TRPV2 receptor expressed in HEK293 cells assessed as stimulation of intracellular calcium level using Fluo4-AM dye based fluorimetric assay relative to 4 uM ionomycin. In kind it is functional, cell-based.

Experiment [4] has as its target T3, Transient receptor potential cation channel subfamily V member 1 (Homo sapiens, UniProt Q8NER1). Kind of experiment: Agonist activity at human TRPv1 receptor expressed in HEK293 cells assessed as stimulation of intracellular calcium level using Fluo4-AM dye based fluorimetric assay. Type of experiment: functional, cell-based. Put shortly: (§2)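 Stable HEK293 lines (G-418 selected, expression checked by qPCR) loaded 1 h at room temperature with Fluo-4 AM 4 μM. Cells washed and resuspended in Tyrode's buffer pH 7.4. Fluorescence (ex 488/em 516 nm) read in a stirred cuvette at 25 °C before and after test compound at various concentrations. EC50 from sigmoidal variable-slope fit. At least triplicate.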

The target in experiment [5] is Transient receptor potential cation channel subfamily M member 8 (Rattus norvegicus, UniProt Q8R455). Kind of experiment: Antagonist activity at rat recombinant TRPM8 receptor expressed in HEK293 cells assessed as inhibition of 0.25 uM icilin-induced stimulation of intracellular calcium level using Fluo4-AM dye based fluorimetric assay. In kind it is functional, cell-based. Put shortly: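 Fluo-4 AM loaded rat TRPM8 HEK293 cells in Tyrode's buffer, read at 22 °C with a Peltier-controlled cuvette. Compound added 5 min before 0.25 μM icilin, whose effect alone was taken as 100%. IC50 for half-maximal inhibition from curve fit. At least triplicate.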
Sequence of Transient receptor potential cation channel subfamily M member 8 (Q8R455 whole entry): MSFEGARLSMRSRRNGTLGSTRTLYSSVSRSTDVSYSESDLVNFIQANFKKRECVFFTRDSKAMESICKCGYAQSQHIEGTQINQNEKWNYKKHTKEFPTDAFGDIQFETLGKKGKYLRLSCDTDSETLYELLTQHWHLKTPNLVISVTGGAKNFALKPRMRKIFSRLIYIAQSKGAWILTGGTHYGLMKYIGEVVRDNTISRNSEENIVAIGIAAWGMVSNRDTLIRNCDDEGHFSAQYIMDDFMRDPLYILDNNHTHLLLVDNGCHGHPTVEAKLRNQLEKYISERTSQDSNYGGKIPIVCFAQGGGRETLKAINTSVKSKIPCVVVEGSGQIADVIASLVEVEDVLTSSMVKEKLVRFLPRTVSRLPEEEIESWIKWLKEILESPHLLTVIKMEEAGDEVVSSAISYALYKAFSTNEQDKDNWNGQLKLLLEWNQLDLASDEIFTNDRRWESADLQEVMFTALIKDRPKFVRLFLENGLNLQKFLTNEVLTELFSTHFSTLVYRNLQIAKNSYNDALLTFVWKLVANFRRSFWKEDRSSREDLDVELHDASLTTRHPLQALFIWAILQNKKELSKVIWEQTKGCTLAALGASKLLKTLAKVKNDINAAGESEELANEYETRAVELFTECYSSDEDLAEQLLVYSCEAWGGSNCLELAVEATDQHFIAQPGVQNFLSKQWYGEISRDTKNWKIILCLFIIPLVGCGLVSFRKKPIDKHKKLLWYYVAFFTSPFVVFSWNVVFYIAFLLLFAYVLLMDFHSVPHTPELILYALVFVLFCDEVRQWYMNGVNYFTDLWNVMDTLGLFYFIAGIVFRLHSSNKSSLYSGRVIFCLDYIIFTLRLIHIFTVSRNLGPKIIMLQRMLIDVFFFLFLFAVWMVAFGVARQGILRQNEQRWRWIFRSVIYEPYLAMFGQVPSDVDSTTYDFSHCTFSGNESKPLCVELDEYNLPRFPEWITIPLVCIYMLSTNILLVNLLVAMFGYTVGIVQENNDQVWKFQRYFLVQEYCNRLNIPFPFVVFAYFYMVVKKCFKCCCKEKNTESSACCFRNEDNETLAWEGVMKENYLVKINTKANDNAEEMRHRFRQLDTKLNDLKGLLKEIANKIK

Experiment [6] concerns the target T3, Transient receptor potential cation channel subfamily V member 1. Kind of experiment: Antagonist activity at human TRPv1 receptor expressed in HEK293 cells assessed as inhibition of 0.1 um capsaicin-induced stimulation of intracellular calcium level using Fluo4-AM dye based fluorimetric assay. In kind it is functional, cell-based. Put shortly:
as §1

The target is the same in experiment [7]. Kind of experiment: Agonist activity at human TRPv1 receptor expressed in HEK293 cells assessed as stimulation of intracellular calcium level using Fluo4-AM dye based fluorimetric assay relative to 4 uM ionomycin. Type of experiment: functional, cell-based.
Experiment [8] has as its target T4, Transient receptor potential cation channel subfamily V member 2 (Rattus norvegicus, UniProt Q9WUD2).
T4 sequence (Q9WUD2 whole entry): T2 sequence (whole entry)
Kind of experiment: Agonist activity at rat recombinant TRPV2 receptor expressed in HEK293 cells assessed as stimulation of intracellular calcium level using Fluo4-AM dye based fluorimetric assay. Type of experiment: functional, cell-based. The method in brief:
as §2

The target of a further experiment is Cannabinoid receptor 2 (Homo sapiens, UniProt P34972). Kind of experiment: Displacement of [3H]-CP-55,940 from human recombinant CB2 receptor expressed in HEK293 cells membrane incubated for 90 mins. In kind it is cell membranes. (In general: Displacement assays read how much labelled ligand stays bound in the presence of the test substance.)
Sequence of Cannabinoid receptor 2 (P34972 whole entry): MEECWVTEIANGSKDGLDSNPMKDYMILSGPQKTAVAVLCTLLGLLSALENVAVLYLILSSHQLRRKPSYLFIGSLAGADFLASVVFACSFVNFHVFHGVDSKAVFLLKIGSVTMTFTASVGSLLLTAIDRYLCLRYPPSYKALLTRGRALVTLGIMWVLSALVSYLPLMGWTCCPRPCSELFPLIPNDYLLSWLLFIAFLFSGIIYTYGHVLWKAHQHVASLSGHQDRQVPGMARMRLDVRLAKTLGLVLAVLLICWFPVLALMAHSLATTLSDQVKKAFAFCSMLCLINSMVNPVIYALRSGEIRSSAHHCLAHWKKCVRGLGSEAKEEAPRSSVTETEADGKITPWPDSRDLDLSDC
The target of another experiment is Cannabinoid receptor 1 (Homo sapiens, UniProt P21554). The experiment is described as follows: Displacement of [3H]-CP-55,940 from human recombinant CB1 receptor expressed in HEK293 cells membrane incubated for 90 mins. Type of experiment: cell membranes.
Sequence of Cannabinoid receptor 1 (P21554 whole entry): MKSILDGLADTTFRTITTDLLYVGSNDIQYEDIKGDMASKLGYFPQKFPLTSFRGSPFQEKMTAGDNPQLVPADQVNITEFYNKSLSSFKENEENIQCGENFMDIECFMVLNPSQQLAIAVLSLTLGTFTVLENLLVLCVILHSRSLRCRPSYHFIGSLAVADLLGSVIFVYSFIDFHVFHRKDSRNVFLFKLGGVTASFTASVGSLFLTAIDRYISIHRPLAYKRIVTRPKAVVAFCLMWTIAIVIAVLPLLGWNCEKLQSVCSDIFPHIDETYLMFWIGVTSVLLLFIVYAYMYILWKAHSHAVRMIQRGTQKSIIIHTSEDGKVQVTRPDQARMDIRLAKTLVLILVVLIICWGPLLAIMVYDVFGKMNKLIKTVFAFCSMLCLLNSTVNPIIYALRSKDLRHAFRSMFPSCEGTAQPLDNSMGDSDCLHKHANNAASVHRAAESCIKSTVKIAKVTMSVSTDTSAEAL
Experiment [9] concerns the target T4, Transient receptor potential cation channel subfamily V member 2. The experiment is described as follows: Antagonist activity at rat recombinant TRPV2 receptor expressed in HEK293 cells assessed as inhibition of 3 uM lysophosphatidylcholine-induced stimulation of intracellular calcium level using Fluo4-AM dye based fluorimetric assay. In kind it is functional, cell-based. Put shortly:
as §1

In experiment [10] the target is T1, Transient receptor potential cation channel subfamily A member 1. Kind of experiment: Agonist activity at rat recombinant TRPA1 receptor expressed in HEK293 cells assessed as stimulation of intracellular calcium level using Fluo4-AM dye based fluorimetric assay. Type of experiment: functional, cell-based. The method in brief:
as §2

T3 sequence (Q8NER1 whole entry): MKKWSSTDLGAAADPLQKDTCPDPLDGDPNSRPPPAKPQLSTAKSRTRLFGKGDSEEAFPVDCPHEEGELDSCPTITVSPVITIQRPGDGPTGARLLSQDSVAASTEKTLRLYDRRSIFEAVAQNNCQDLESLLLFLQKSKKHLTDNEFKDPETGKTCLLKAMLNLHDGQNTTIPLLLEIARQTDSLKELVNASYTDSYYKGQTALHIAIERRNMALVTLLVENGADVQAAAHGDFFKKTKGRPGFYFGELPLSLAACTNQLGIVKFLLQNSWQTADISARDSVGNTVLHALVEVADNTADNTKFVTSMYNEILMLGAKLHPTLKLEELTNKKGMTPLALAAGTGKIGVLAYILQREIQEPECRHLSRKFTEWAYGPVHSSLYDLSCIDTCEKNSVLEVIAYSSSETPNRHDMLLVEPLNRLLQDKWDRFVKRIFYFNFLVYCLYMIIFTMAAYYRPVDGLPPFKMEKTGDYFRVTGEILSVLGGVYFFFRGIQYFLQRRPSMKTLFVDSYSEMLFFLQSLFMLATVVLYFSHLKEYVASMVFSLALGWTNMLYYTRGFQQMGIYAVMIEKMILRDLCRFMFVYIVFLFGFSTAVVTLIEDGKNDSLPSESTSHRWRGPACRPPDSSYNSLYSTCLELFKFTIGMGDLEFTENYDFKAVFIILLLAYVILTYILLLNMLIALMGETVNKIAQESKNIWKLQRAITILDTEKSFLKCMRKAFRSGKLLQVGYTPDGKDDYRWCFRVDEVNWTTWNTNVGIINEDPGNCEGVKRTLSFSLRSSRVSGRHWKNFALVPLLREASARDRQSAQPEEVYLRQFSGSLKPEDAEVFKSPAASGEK
Sequence of Transient receptor potential cation channel subfamily A member 1 (Rattus norvegicus) (Q6RI86 whole entry): as the sequence (Q6RI86 whole entry) above

What is called Emax is the greatest response seen or fitted, relative to the assay's reference. Broadly, the IC50 is the concentration that gives 50% inhibition. In general, EC50 refers to the concentration that produces a half-maximal response. By Ki is commonly meant the dissociation constant of the complex between target and ligand, obtained from inhibition or displacement. Consider `CCCCCc1cc(O)c(C/C=C(\C)CC/C=C(\C)CCC=C(C)C)c(O)c1` [SESQUICANNABIGEROL], for which the Emax is 164% in experiment [1], 56% in experiment [3] and 38.8% in experiment [7]. For the same compound, the IC50 in experiment [2] stood at 1200 nM; in experiment [5] it was 950 nM; in [6] it was 5700 nM; on Cannabinoid receptor 2, 710 nM; on Cannabinoid receptor 1 it was 3270 nM; in [9], 2300 nM. Further, the values for the EC50 in experiment [4], in [8] and in [10] were 4400 nM, 2700 nM and 1700 nM, respectively. Further, the Ki at Cannabinoid receptor 2 was determined as 180 nM; on Cannabinoid receptor 1, 750 nM.
In the case of `CCCCCc1cc(O)c(C/C=C(\C)CCC=C(C)C)c(O)c1` [CANNABIGEROL], the results for the Emax in [1], in experiment [3] and in experiment [7] were 99.9%, 73.6% and 33.8%, respectively. Also, the IC50 is 13000 nM in experiment [2]; 160 nM in experiment [5]; 2600 nM in experiment [6]; 3460 nM on Cannabinoid receptor 2; 3310 nM on Cannabinoid receptor 1; 1500 nM in [9]. Besides, the figures for the EC50 in [4], in experiment [8] and in [10] were 1300 nM, 1700 nM and 700 nM, respectively. For the same compound, the results for the Ki on Cannabinoid receptor 2 and on Cannabinoid receptor 1 were 880 nM and 760 nM, respectively.

Values taken from ChEMBL document CHEMBL1821606, “Bioactive prenylogous cannabinoid from fiber hemp (Cannabis sativa)” (J Nat Prod, 2011).
